Measured values published in ChEMBL document CHEMBL1129363, “(S)-13-[(dimethylamino)methyl]-10,11,14,15-tetrahydro-4,9:16, 21-dimetheno-1H, 13H-dibenzo[e,k]pyrrolo[3,4-h][1,4,13]oxadiazacyclohexadecene-1,3(2H)-d ione (LY333531) and related analogues: isozyme selective inhibitors of protein kinase C beta” (J Med Chem, 1996).
pEC50, pIC50: −log10 of the molar value. Blank lines part the entries; values can stand above or below the compound they belong to.

Key:
[1] = Concentration for 50% cell death determined by lysosomal staining in the neutral red viability assay.; settings: read-out: Tox50
Summary of the method: (§1)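 Bovine retinal capillary endothelial cells, passages 3–10, were grown to confluence (10⁵ cells/well) in EGM with 10% FBS. Medium was switched to DME with 10% FBS 24 h before the assay. Compound in DMSO was added for 48 h at 37 °C. Viability was read by neutral red lysosomal staining, and the value is the concentration giving 50% cell death.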

[2] = Inhibition of purified mammalian brain calcium [Ca(2+)]/Calmodulin dependent kinase
[3] = target: T1, Protein kinase C beta type (Homo sapiens, UniProt P05771); test: Inhibition of Protein kinase C beta 2
T1 sequence (P05771 whole entry): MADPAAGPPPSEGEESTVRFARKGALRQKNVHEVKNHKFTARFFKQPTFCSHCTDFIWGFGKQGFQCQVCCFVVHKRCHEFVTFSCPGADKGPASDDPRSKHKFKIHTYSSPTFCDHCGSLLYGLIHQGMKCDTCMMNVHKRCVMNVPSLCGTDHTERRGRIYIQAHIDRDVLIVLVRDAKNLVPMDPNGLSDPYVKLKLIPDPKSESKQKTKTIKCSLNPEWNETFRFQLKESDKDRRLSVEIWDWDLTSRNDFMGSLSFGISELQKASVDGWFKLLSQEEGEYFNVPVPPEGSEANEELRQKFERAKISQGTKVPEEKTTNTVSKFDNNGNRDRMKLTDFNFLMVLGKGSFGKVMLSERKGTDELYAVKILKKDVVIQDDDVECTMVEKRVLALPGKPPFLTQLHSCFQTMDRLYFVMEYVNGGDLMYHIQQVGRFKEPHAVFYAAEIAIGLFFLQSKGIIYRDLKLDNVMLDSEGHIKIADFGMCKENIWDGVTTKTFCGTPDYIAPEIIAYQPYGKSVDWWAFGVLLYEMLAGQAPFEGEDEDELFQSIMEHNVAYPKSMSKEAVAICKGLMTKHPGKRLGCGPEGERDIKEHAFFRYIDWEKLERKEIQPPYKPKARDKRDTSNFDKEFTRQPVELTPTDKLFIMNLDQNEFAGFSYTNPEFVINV

[4] = Effective dose against plasminogen activator activity stimulated by phorbol ester in endothelial cells; assay type: functional; settings: Endothelial cell; read-out: ED50 (the source's name)
[5] = target: Protein kinase C delta type (Homo sapiens, UniProt Q05655); test: Inhibition of Protein kinase C delta
Sequence of Protein kinase C delta type (Q05655 whole entry): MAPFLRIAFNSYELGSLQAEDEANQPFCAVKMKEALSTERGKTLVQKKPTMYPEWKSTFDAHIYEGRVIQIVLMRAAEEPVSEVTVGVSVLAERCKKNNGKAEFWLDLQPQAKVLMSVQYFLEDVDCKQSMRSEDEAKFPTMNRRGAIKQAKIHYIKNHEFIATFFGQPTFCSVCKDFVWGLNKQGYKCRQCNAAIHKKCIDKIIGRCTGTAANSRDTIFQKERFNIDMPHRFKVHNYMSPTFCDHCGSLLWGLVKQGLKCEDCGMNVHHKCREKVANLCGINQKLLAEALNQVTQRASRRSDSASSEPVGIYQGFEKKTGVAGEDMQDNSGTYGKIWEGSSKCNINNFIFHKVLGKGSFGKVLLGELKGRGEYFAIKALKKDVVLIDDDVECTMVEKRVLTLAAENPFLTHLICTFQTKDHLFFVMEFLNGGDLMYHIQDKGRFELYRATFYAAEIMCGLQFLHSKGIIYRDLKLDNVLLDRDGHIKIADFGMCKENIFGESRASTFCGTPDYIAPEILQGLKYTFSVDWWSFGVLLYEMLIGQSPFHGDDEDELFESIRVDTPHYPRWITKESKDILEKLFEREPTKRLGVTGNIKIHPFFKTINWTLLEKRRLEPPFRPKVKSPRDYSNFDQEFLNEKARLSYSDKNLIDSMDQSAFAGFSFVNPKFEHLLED

[6] = target: T1, Protein kinase C beta type; test: Inhibition of Protein kinase C beta 1
[7] = target: T2, Protein kinase C epsilon type (Homo sapiens, UniProt Q02156); test: Inhibition of Protein kinase C epsilon
T2 sequence (Q02156 whole entry): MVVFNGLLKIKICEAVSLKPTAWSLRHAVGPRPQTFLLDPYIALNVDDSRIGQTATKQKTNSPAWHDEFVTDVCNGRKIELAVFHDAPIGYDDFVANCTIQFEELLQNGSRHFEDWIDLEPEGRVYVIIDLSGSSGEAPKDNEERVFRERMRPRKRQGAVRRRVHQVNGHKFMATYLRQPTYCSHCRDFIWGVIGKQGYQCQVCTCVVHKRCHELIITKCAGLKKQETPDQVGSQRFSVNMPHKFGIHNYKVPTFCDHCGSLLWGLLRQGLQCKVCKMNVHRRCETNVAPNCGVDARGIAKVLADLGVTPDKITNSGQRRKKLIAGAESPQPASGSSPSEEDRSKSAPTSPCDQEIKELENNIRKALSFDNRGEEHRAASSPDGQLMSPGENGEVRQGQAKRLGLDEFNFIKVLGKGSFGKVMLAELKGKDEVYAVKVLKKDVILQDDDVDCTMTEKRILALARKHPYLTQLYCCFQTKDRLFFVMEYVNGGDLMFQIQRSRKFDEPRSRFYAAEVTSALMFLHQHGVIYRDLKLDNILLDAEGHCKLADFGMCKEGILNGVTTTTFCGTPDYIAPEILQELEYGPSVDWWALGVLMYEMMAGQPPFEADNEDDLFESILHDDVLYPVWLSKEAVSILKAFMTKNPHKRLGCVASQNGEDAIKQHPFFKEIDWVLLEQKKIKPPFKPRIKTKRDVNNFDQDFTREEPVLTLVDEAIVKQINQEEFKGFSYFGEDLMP

[8] = target: T3, Protein kinase C zeta type (Homo sapiens, UniProt Q05513); test: Inhibition of Protein kinase C zeta
T3 sequence (Q05513 whole entry): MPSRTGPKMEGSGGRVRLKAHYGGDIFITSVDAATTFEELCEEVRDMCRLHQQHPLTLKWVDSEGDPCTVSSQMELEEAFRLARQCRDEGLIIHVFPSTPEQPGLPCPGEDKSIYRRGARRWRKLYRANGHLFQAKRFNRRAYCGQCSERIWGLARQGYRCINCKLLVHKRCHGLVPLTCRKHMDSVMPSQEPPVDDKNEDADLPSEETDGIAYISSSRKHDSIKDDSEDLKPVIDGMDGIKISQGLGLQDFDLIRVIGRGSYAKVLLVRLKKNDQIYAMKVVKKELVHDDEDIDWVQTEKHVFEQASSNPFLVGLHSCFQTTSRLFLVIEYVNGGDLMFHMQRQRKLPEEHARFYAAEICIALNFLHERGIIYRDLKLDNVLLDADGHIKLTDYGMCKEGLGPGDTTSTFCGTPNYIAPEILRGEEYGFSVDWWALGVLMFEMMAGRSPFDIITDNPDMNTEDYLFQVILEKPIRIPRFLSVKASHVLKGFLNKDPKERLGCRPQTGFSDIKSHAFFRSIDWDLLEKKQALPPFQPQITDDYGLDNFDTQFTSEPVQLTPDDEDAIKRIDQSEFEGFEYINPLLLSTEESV

[9] = target: Protein kinase C gamma type (Homo sapiens, UniProt P05129); test: Inhibition of Protein kinase C gamma
[10] = target: Protein kinase C eta type (Homo sapiens, UniProt P24723); test: Inhibition of Protein kinase C eta
Sequence of Protein kinase C eta type (P24723 whole entry): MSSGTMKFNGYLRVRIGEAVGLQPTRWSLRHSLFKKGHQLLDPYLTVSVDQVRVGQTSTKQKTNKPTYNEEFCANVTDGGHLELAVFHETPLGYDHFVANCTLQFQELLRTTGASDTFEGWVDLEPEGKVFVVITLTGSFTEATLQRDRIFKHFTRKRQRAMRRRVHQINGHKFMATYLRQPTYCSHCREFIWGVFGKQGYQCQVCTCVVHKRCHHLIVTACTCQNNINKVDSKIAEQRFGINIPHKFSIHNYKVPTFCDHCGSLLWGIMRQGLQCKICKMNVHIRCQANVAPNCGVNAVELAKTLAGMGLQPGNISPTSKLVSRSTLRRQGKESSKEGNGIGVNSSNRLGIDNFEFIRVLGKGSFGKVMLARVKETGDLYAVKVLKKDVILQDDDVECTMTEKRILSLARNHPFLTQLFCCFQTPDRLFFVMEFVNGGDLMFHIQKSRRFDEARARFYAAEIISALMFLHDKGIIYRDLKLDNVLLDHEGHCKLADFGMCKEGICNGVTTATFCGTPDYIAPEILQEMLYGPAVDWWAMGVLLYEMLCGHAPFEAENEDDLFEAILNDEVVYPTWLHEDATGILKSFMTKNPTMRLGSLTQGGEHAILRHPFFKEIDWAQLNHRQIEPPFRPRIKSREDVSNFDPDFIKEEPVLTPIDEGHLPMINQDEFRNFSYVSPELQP

[11] = Effective concentration for 50% inhibition of Endothelial cell- based plasminogen activator activity relative to control by beta-PDBu stimulation; assay type: functional
Summary of the method: (§2)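 Bovine retinal capillary endothelial cells (passages 3–10), grown to confluence (10⁵ cells/well) in EGM with 10% FBS, switched to DME/10% FBS 24 h before assay; treated with 4β-PDBu plus compound in DMSO, 37 °C, 48 h. Lysate (25 mM NH₄OH, 0.5% Triton X-100) incubated with plasminogen and 1 mM chromogenic substrate, 25 °C 45 min, A410 against urokinase/tPA standard curve.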

[12] = Inhibition of Bovine heart cAMP-dependent protein kinase; design: species or system Bos taurus
Summary of the method: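 Bovine heart cAMP-dependent kinase catalytic subunit with 200 µg/mL histone type HL substrate in 20 mM HEPES pH 7.5, 10 mM MgCl₂, 30 µM [γ-³²P]ATP; inhibitor in DMSO; 30 °C, 10 min; TCA-stopped, precipitate filtered and scintillation-counted. Average of at least three independent determinations from eight-point titration curves.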

[13] = Effective concentration for 50% inhibition of endothelial cell based plasminogen activity relative to control by beta-PDBu stimulation; assay type: functional; summary of the method: as §2
[14] = Inhibition of rat brain Casein kinase II
[15] = target: Proto-oncogene tyrosine-protein kinase Src (Homo sapiens, UniProt P12931); test: Inhibition of src kinase
Sequence of Proto-oncogene tyrosine-protein kinase Src (P12931 2-536 limits assumed): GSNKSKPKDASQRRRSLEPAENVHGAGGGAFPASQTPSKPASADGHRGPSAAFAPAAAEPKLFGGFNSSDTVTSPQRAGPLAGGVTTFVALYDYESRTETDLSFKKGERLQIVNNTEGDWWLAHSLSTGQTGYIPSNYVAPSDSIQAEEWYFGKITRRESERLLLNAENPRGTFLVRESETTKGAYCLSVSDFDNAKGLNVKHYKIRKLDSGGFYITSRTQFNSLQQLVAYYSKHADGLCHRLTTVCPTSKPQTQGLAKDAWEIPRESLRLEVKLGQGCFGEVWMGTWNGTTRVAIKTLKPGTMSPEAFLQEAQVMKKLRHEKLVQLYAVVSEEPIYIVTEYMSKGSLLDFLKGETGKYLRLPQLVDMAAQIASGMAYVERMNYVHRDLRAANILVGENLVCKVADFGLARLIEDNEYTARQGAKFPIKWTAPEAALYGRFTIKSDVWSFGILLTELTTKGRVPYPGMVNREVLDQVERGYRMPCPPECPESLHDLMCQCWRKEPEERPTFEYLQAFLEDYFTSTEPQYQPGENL

[16] = target: Protein kinase C alpha type (Homo sapiens, UniProt P17252); test: Inhibition of Protein kinase C alpha
[17] = Effective concentration for 50% inhibition of endothelial cell- based plasminogen activator activity relative to control by beta-PDBu stimulation; assay type: functional; summary of the method: as §2
Protein kinase C (PKC) [18] = test: (§3) Inhibition of rat brain Protein kinase C
[19] = Concentration for 50% cell death determined by lysosomal staining in the neutral red viability assay; settings: read-out: Tox50; summary of the method: as §1
Protein kinase C (PKC) [20] = test: as §3; remark: listed apart in the source
Summary of the method: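 Purified rat-brain PKC was used as enzyme. Values are averages of at least three independent determinations, each from an eight-point titration curve.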

SMILES: CN[C@@H]1C[C@H]2O[C@@](C)([C@@H]1OC)n1c3ccccc3c3c4c(c5c6ccccc6n2c5c31)C(=O)NC4 [STAUROSPORINE]
CC50 [1]: < 0.02 µM
pIC50 [2]: 8.40

SMILES: CN1CCN(C[C@@H]2CCn3cc(c4ccccc43)C3=C(C(=O)NC3=O)c3cn(c4ccccc34)CCO2)CC1
pIC50 [3]: 7.62
pEC50 [4]: 6.26
CC50 [1]: > 20 µM
pIC50 [5]: 5.55
pIC50 [6]: 7.52
pIC50 [7]: < 5.30
pIC50 [8]: < 5.30
pIC50 [9]: 5.49
pIC50 [10]: 5.70
pEC50 [11]: 6.26

pIC50 [12]: < 4.00
pEC50 [4]: 5.52
pEC50 [13]: 5.52
pIC50 [14]: < 4.00
pIC50 [15]: < 4.00
pIC50 [7]: 4.10
pIC50 [8]: 5.06
pIC50 [9]: 5.70
pIC50 [10]: 6.52
SMILES: O=C1NC(=O)C2=C1c1cn(c3ccccc13)CCO[C@H](CO)CCn1cc2c2ccccc21

SMILES: O=C1NC(=O)C2=C1c1cn(c3ccccc13)CCO[C@H](CNS(=O)(=O)c1ccccc1)CCn1cc2c2ccccc21
pIC50 [12]: < 4.00
pIC50 [16]: < 5.30
pEC50 [4]: < 5.70
CC50 [1]: > 2 µM
pIC50 [14]: < 4.00
pIC50 [15]: < 4.00
pEC50 [17]: < 5.70
pIC50 [5]: 6.06
IC50 (Protein kinase C (PKC) [18]): 10 µM
pIC50 [7]: < 5.30
pIC50 [8]: < 5.30
pIC50 [9]: < 5.30
pIC50 [10]: 5.72

SMILES: CN(C)C[C@@H]1CCn2cc(c3ccccc32)C2=C(C(=O)NC2=O)c2cn(c3ccccc23)CCO1 [RUBOXISTAURIN]
pIC50 [12]: < 4.00
pEC50 [4]: 6.68
CC50 [19]: > 20 µM
pIC50 [14]: < 4.00
IC50 (Protein kinase C (PKC) [20]): 0.32 µM
pIC50 [2]: 5.21
pIC50 [9]: 6.52
pIC50 [10]: 7.28

SMILES: O=C1NC(=O)C2=C1c1cn(c3ccccc13)CCO[C@H](CNCc1ccccc1)CCn1cc2c2ccccc21
pIC50 [12]: < 4.00
pIC50 [16]: 5.20
pIC50 [3]: 6.51
pEC50 [4]: 5.37
CC50 [1]: > 20 µM
pIC50 [14]: < 4.00
pIC50 [15]: < 4.00
pEC50 [17]: 5.37
pIC50 [5]: 5.11
IC50 (Protein kinase C (PKC) [18]): 4.2 µM
pIC50 [6]: 6.48
pIC50 [7]: 4.24
pIC50 [8]: 4.27
pIC50 [9]: 5.19
pIC50 [10]: 5.60

SMILES: O=C1NC(=O)C2=C1c1cn(c3ccccc13)CCO[C@H](CN1CCCC1)CCn1cc2c2ccccc21
pIC50 [12]: < 4.00
pIC50 [16]: 5.46
pEC50 [4]: 6.26
CC50 [1]: > 10 µM
pIC50 [14]: < 4.00
pIC50 [15]: 4.96
pEC50 [17]: 6.26
pIC50 [5]: 5.48
pIC50 [2]: 5.28
pIC50 [7]: 5.42
pIC50 [9]: 5.66
pIC50 [10]: 6.46

SMILES: NC[C@@H]1CCn2cc(c3ccccc32)C2=C(C(=O)NC2=O)c2cn(c3ccccc23)CCO1
pIC50 [12]: 4.08
pIC50 [16]: 5.96
pEC50 [4]: 5.12
CC50 [1]: > 20 µM
pIC50 [14]: < 4.00
pIC50 [15]: 4.05
pEC50 [17]: 5.12
pIC50 [5]: 5.59
pIC50 [2]: 5.57
pIC50 [7]: < 5.30
pIC50 [9]: 5.68
pIC50 [10]: 6.62

pIC50 [12]: 4.31
pEC50 [4]: 6.62
pEC50 [17]: 6.62
pIC50 [5]: 6.77
pIC50 [7]: 5.96
pIC50 [9]: 6.57
pIC50 [10]: 7.51
SMILES: CNC[C@@H]1CCn2cc(c3ccccc32)C2=C(C(=O)NC2=O)c2cn(c3ccccc23)CCO1

SMILES: O=C1NC(=O)C2=C1c1cn(c3ccccc13)CCO[C@H](CN1CCOCC1)CCn1cc2c2ccccc21
pIC50 [3]: 7.42
pEC50 [4]: 5.46
CC50 [1]: > 20 µM
pIC50 [5]: 5.70
pIC50 [6]: 7.31
pIC50 [7]: < 5.30
pIC50 [8]: < 5.30
pIC50 [9]: 5.60
pIC50 [10]: 5.77
